ChEMBL document CHEMBL3992558, “Benzimidazole inhibitors from the Niclosamide chemotype inhibit Wnt/β-catenin signaling with selectivity over effects on ATP homeostasis” (Bioorg Med Chem, 2017)
pEC50, pIC50: −log10 of the molar value. Active and inactive are the calls of the source. The rule behind the calls is not given here.

How the values were obtained:
[1] = species: Homo sapiens; assay: Inhibition of Wnt/beta-catenin signaling in human U2OS cells expressing GFP-fused Fzd1 assessed as GFP-Fzd1 internalization by measuring number of punctate formed at 12.5 uM after 6 hrs by confocal microscopic method; assay type: cell-based
How it was run: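 U2OS cells stably expressing Frizzled1-GFP were plated in confocal dishes for 24 h, then treated with 12.5 μM compound in DMSO or DMSO for 6 h at 37°C and fixed in 4% paraformaldehyde. Confocal images (488-nm excitation) were read twice, blinded, and punctate was scored versus control on a 0–5 scale (0, 1, 3, 5).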

[2] = (§1) Inhibition of Wnt/beta-catenin signaling (unknown origin) expressed in HEK293 cells assessed as inhibition of Wnt3A-stimulated beta-catenin response transcription after 6 hrs by TOPflash dual luciferase reporter gene assay; assay type: cell-based; settings: Homo sapiens, HEK293, 6 h
How it was run: (§2)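 HEK293 cells stably carrying p8xTOPFlash and Renilla pRL-TK were seeded at confluency and given Wnt-3A conditioned medium (from L Wnt-3A cells) containing compound, 0.04–10 μM, or DMSO for 6 h. Lysates were read by dual-luciferase assay. The DMSO/Wnt3A signal was set as 100%, and curves were fit (mean ± SEM, n ≥ 3). Percent inhibition at 10 μM was reported where no IC50 could be fitted.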

[3] = system: HCT-116; assay: Effect on ATP homeostasis in human HCT116 cells assessed as reduction in ATP level at 2 uM after 3 hrs in glucose supplemented media by ATP bioluminescent assay; settings: hct-116, 3 h
[4] = species: Homo sapiens; assay: as §1; assay type: cell-based; how it was run: as §2
[5] = species: Homo sapiens; assay: Inhibition of Wnt/beta-catenin signaling in human HCT116 cells assessed as downregulation of cytosolic beta-catenin protein expression at 5 uM after 18 hrs by Western blot method; assay type: cell-based
How it was run: (§3)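 HCT-116 (McCoy's 5A) or SW480 (MEM) cells, each with 10% FBS, were grown 48 h on poly-D-lysine-coated wells to 60–80% confluency. Fresh medium with compound or DMSO (0.1% final) was added for 18 h. Cytosolic fractions (β-catenin, Axin2) were isolated with hypotonic buffer, or whole cells were lysed in Laemmli buffer (c-Myc, Cyclin D1, Survivin). Immunoblots used β-actin as loading control.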

[6] = species: Homo sapiens; assay: Inhibition of Wnt/beta-catenin signaling in human HCT116 cells assessed as downregulation of cytosolic Axin2 protein expression at 5 uM after 18 hrs by Western blot method; assay type: cell-based; how it was run: as §3
[7] = species: Homo sapiens; assay: Inhibition of Wnt/beta-catenin signaling in human HCT116 cells assessed as downregulation of c-Myc protein expression at 5 uM after 18 hrs by Western blot method; assay type: cell-based; how it was run: as §3
[8] = species: Homo sapiens; assay: Inhibition of Wnt/beta-catenin signaling in human HCT116 cells assessed as downregulation of Cyclin D1 protein expression at 5 uM after 18 hrs by Western blot method; assay type: cell-based; how it was run: as §3
[9] = species: Homo sapiens; assay: Inhibition of Wnt/beta-catenin signaling in human HCT116 cells assessed as downregulation of survivin protein expression at 5 uM after 18 hrs by Western blot method; assay type: cell-based; how it was run: as §3
[10] = species: Homo sapiens; assay: Inhibition of Wnt/beta-catenin signaling in human SW480 cells assessed as downregulation of cytosolic beta-catenin protein expression at 5 uM after 18 hrs by Western blot method; assay type: cell-based; how it was run: as §3
[11] = species: Homo sapiens; assay: Inhibition of Wnt/beta-catenin signaling in human SW480 cells assessed as downregulation of cytosolic Axin2 protein expression at 5 uM after 18 hrs by Western blot method; assay type: cell-based; how it was run: as §3
[12] = species: Homo sapiens; assay: Inhibition of Wnt/beta-catenin signaling in human SW480 cells assessed as downregulation of c-Myc protein expression at 5 uM after 18 hrs by Western blot method; assay type: cell-based; how it was run: as §3
[13] = species: Homo sapiens; assay: Inhibition of Wnt/beta-catenin signaling in human SW480 cells assessed as downregulation of Cyclin D1 protein expression at 5 uM after 18 hrs by Western blot method; assay type: cell-based; how it was run: as §3
[14] = species: Homo sapiens; assay: Inhibition of Wnt/beta-catenin signaling in human SW480 cells assessed as downregulation of survivin protein expression at 5 uM after 18 hrs by Western blot method; assay type: cell-based; how it was run: as §3
[15] = system: HCT-116; assay: Effect on ATP homeostasis in human HCT116 cells assessed as reduction in ATP level at 0.5 to 2 uM after 3 hrs in glucose supplemented media by ATP bioluminescent assay; assay type: ADME, cell-based; settings: hct-116, 3 h
How it was run: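 HCT-116 cells attached overnight on poly-D-lysine plates, then treated 3 h at 37°C in DMEM with 2mM sodium pyruvate, 2mM L-glutamine and 5mM glucose (0.1% final DMSO). ATP was read by luciferase bioluminescence after lysis with Somatic Cell ATP Releasing Reagent, normalized to DMSO control.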

[16] = system: HCT-116; assay: Effect on ATP homeostasis in human HCT116 cells assessed as reduction in ATP level after 3 hrs in absence of glucose by ATP bioluminescent assay; assay type: ADME, cell-based; settings: for pIC50: Homo sapiens, HCT-116, 3 h; for Activity: human, hct-116, 3 h
How it was run: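 HCT-116 cells attached overnight on poly-D-lysine plates in McCoy's 5A/10% FBS, then switched to glucose-free DMEM with 2mM sodium pyruvate and 2mM L-glutamine containing compound (0.1% final DMSO). After 3 h at 37°C, 5% CO2, cells were lysed in Somatic Cell ATP Releasing Reagent and ATP was read by luciferase bioluminescence, normalized to DMSO control.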

[17] = species: Homo sapiens; assay: Inhibition of Wnt/beta-catenin signaling (unknown origin) expressed in HEK293 cells assessed as inhibition of Wnt3A-stimulated beta-catenin response transcription at 0.16 uM after 6 hrs by TOPflash dual luciferase reporter gene assay relative to control; assay type: cell-based
How it was run: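 TOPFlash/Renilla stable HEK293 cells were split from the same batch as parallel ATP assay plates, attached overnight, then treated 6 h with compound in Wnt-3A conditioned medium. Dual-luciferase read-out was taken relative to the DMSO control. Three separate experiments used different cell batches.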

[18] = system: HCT-116; assay: Effect on ATP homeostasis in human HCT116 cells assessed as reduction in ATP level at 0.16 uM after 3 hrs in absence of glucose by ATP bioluminescent assay; assay type: ADME, cell-based; parameters: scale not given: the % may be the effect or the level left; settings: hct-116, 3 h
[19] = system: HEK293 (Homo sapiens); assay: Effect on ATP homeostasis in human HEK293 cells assessed as reduction in ATP level after 3 hrs in absence of glucose by ATP bioluminescent assay; settings: HEK293, 3 h
[20] = species: Homo sapiens; assay: Inhibition of Wnt/beta-catenin signaling (unknown origin) expressed in HEK293 cells assessed as inhibition of Wnt3A-stimulated beta-catenin response transcription at 0.31 uM after 6 hrs by TOPflash dual luciferase reporter gene assay relative to control; assay type: cell-based
How it was run: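 HEK293 cells stably carrying p8xTOPFlash and a Renilla luciferase control (pRL-TK), grown in MEM with 10% FBS and 1ug/mL puromycin. Cells were seeded at confluence, then given Wnt-3A conditioned medium (from L Wnt-3A cells) with compound (0.04 to 10μM) or DMSO for 6 h. Lysates were read by dual luciferase, with the Wnt3A + DMSO signal set as 100%.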

[21] = species: Homo sapiens; assay: Inhibition of Wnt/beta-catenin signaling (unknown origin) expressed in HEK293 cells assessed as inhibition of Wnt3A-stimulated beta-catenin response transcription at 10 uM after 6 hrs by TOPflash dual luciferase reporter gene assay relative to control; assay type: cell-based; how it was run: as §2

## O=[N+]([O-])c1ccc2nc(-c3ccccc3O)[nH]c2c1
[1]
  Activity: 0
[2]
  pIC50: 5.35

## CCCCCC[C@H]1C(=O)O[C@H](C)[C@H](NC(=O)c2cccc(NC=O)c2O)C(=O)O[C@@H](C)[C@@H]1OC(=O)CC(C)C [ANTIMYCIN A]
[3]
  Activity: Toxic

## COc1ccc(O)c(-c2nc3cc([N+](=O)[O-])ccc3[nH]2)c1
[1]
  Activity: 0
[2]
  pIC50: 5.38

## O=C(Nc1ccc([N+](=O)[O-])cc1Cl)c1cc(Cl)ccc1O [NICLOSAMIDE]
[1]
  Activity: 5
[2]
  pIC50: 6.55 to 6.92
[4]
  inhibition: Dose-dependent effect
[5]
  inhibition: Active
[6]
  inhibition: Active
[7]
  inhibition: Active
[8]
  inhibition: Active
[9]
  inhibition: Active
[10]
  inhibition: Active
[11]
  inhibition: Active
[12]
  inhibition: Active
[13]
  inhibition: Active
[14]
  inhibition: Active
[15]
  Activity: Toxic
[16]
  pIC50: 6.60
  Activity: Dose-dependent effect
[17]
  inhibition: 40 to 50%
[18]
  Activity: > 80%
[19]
  pEC50: 7.25

## O=[N+]([O-])c1ccc2nc(-c3cc(Cl)ccc3O)[nH]c2c1
[1]
  Activity: 3
[2]
  pIC50: 6.32 to 6.44
[4]
  inhibition: Dose-dependent effect
[5]
  inhibition: Active
[6]
  inhibition: Active
[7]
  inhibition: Active
[8]
  inhibition: Active
[9]
  inhibition: Active
[10]
  inhibition: Active
[11]
  inhibition: Active
[12]
  inhibition: Active
[13]
  inhibition: Active
[14]
  inhibition: Active
[20]
  inhibition: 40%
[19]
  pEC50: 5.54

## Cc1ccc(S(=O)(=O)Nc2ccccc2-c2nc3cc(C(F)(F)F)ccc3[nH]2)cc1
[1]
  Activity: 0
[21]
  inhibition: 57%

## Oc1ccc(Cl)cc1-c1nc2cc(F)ccc2[nH]1
[1]
  Activity: 0
[2]
  pIC50: 5.12

## Oc1ccc(Cl)cc1-c1nc2cc(C(F)(F)F)ccc2[nH]1
[1]
  Activity: 3
[2]
  pIC50: 6.57 to 6.64
[4]
  inhibition: Dose-dependent effect
[5]
  inhibition: Active
[6]
  inhibition: Active
[7]
  inhibition: Active
[8]
  inhibition: Active
[9]
  inhibition: Active
[10]
  inhibition: Active
[11]
  inhibition: Active
[12]
  inhibition: Active
[13]
  inhibition: Active
[14]
  inhibition: Active
[15]
  Activity: Non-Toxic
[16]
  Activity: Dose-dependent effect
[17]
  inhibition: 40 to 50%
[18]
  Activity: Non-Toxic
[19]
  pEC50: ≤ 5.30

## O=S(=O)(Nc1ccccc1-c1nc2cc(C(F)(F)F)ccc2[nH]1)c1c(F)cccc1F
[1]
  Activity: 0
[21]
  inhibition: 8%

## COc1ccc2[nH]c(-c3cc(Cl)ccc3O)nc2c1
[1]
  Activity: 0
[2]
  pIC50: 5.90

## Cc1ccc(S(=O)(=O)Nc2ccc(Cl)cc2C(=O)Nc2ccc([N+](=O)[O-])cc2Cl)cc1
[1]
  Activity: 3
[2]
  pIC50: 5.82
[16]
  pIC50: > 6.60

## Cc1ccc(O)c(-c2nc3cc([N+](=O)[O-])ccc3[nH]2)c1
[1]
  Activity: 0
[2]
  pIC50: 5.77
[15]
  Activity: Non-Toxic

## CS(=O)(=O)Nc1ccccc1-c1nc2cc(C(F)(F)F)ccc2[nH]1
[1]
  Activity: 0
[21]
  inhibition: 74%

## O=[N+]([O-])c1ccc2[nH]c(-c3ccccc3NS(=O)(=O)c3c(F)cccc3F)nc2c1
[1]
  Activity: 0
[21]
  inhibition: 15%

## O=[N+]([O-])c1ccc2nc(-c3cc(Cl)cc(Cl)c3O)[nH]c2c1
[1]
  Activity: 2
[2]
  pIC50: 5.81
[15]
  Activity: Toxic
[16]
  pIC50: > 6.60

## CS(=O)(=O)Nc1ccccc1-c1nc2cc([N+](=O)[O-])ccc2[nH]1
[1]
  Activity: 0
[21]
  inhibition: 50%

## CC[C@H]1/C=C/C=C/C[C@@H](C)[C@H](O)[C@@](C)(O)C(=O)[C@@H](C)[C@H](O)[C@@H](C)C(=O)[C@@H](C)[C@H](O)[C@@H](C)/C=C/C(=O)O[C@@H]2[C@H](C)[C@H](CC1)O[C@]1(CC[C@H](C)[C@H](C[C@@H](C)O)O1)[C@H]2C [OLIGOMYCIN]
[3]
  Activity: Toxic

## N#CC(C#N)=NNc1ccc(OC(F)(F)F)cc1
[3]
  Activity: Toxic

## Cc1ccc(S(=O)(=O)Nc2ccc(Cl)cc2-c2nc3cc([N+](=O)[O-])ccc3[nH]2)cc1
[1]
  Activity: 0
[21]
  inhibition: 48%

## Cc1ccc(S(=O)(=O)Nc2ccccc2-c2nc3cc([N+](=O)[O-])ccc3[nH]2)cc1
[1]
  Activity: 0
[21]
  inhibition: 53%

## Oc1ccc(Cl)cc1-c1nc2ccccc2[nH]1
[1]
  Activity: 0
[2]
  pIC50: 5.57

## Cc1ccc(S(=O)(=O)Nc2ccc(Cl)cc2-c2nc3cc(C(F)(F)F)ccc3[nH]2)cc1
[1]
  Activity: 0
[2]
  pIC50: 5.49
